IDH1 mut inh – IDH1 R132H (human) inhibition | O75874 | IDH1 R132H reductase, diaphorase/resazurin fluorescence, 60 min | inhibition, % at 10 µM | 0.18% of 70,000 active | AID 624101; in the data active = inhibition above about 34%; inconclusive = no clear call, values can overlap the other calls; inactive = below about 11%;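 also: 0% = DMSO and 100% = no enzyme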
GASC1 inh – inhibitors of human demethylase GASC-1 KDM4C | 0.15% of 96,000 active | inhibition, % at 12.5 µM | AID 720574 | GST-KDM4C 2-372, H3K9me3 peptide, LANCE TR-FRET;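 active = mean replicate inhibition above about 25%, with at least 55% of replicates also reaching it, limit read from the data, passing the limit was not always enough; inconclusive = only one of those two conditions met; inactive = neither condition met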
Target sequence (Q9H3R0 2-372 limits assumed): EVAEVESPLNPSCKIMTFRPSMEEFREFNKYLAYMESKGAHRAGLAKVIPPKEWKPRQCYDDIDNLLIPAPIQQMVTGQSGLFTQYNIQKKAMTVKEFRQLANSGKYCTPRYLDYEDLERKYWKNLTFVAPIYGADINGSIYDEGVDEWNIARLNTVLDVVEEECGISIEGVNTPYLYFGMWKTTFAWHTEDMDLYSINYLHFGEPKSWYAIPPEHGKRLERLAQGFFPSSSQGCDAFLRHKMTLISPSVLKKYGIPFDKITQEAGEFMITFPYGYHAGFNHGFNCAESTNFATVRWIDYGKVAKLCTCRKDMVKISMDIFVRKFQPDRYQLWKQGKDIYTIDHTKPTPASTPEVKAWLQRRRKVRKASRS
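Assay system: GST-GASC-1 enzyme fragment 2-372 | Amount: 10 nM enzyme | Medium: HEPES buffer, pH 7.5, plus ascorbate | Reagent: H3K9me3 peptide substrate, Fe(II), 2-oxoglutarate | Doses: Single-point compound screen | Incubation: 30 min demethylation and 1 h detection at room temperature | Measured by: LANCE TR-FRET, excitation 340 nm, emissions 618 and 671 nm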
Pf Dd2 growth – blocks growth of Plasmodium falciparum Dd2 parasites; activity change, % at 10 µM; 2.3% of 94,000 active; P. falciparum Dd2 growth, SYBR Green, 72 h; hits give low values; in the data active = activity change below about -80%; inconclusive = no clear call, values can overlap the other calls
T cruzi growth-1 – inhibitors of T. cruzi proliferation; T. cruzi beta-gal in NIH3T3, GalScreen luminescence, 90 h; inhibition, % at 8.34 µM; 5.9% of 77,000 active; AID 624255;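 active = mean inhibition above about 93%, with at least 55% of replicates each passing it, limit read from the data, passing the limit was not always enough; inconclusive = only one of those two conditions holds; inactive = neither condition holds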
T cruzi growth-2 – inhibitors of T. cruzi proliferation | shares compounds with T cruzi growth-1 | T. cruzi beta-gal in NIH3T3, GalScreen luminescence, 90 h | inhibition, % at 8.35 µM | 72% of 5,600 active;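 active = mean replicate inhibition above about 95% and at least 55% of replicates individually reaching it, limit read from the data; inconclusive = only one of the two criteria is met; inactive = neither criterion is met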
T cruzi growth-3 – inhibitors of T. cruzi proliferation; shares compounds with T cruzi growth-1; T. cruzi beta-gal in NIH3T3, GalScreen luminescence, 90 h; inhibition, % at 2.09 µM; 21% of 5,600 active; AID 651740;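 active = mean inhibition above about 95%, with at least 55% of replicates also reaching it, limit read from the data; inconclusive = meets just one of the two conditions; inactive = meets neither condition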;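 also: plate controls were neutral control median for no effect and positive control median for full effect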
3T3 cytotox – kills mouse NIH/3T3 fibroblasts; shares compounds with T cruzi growth-1; NIH/3T3 viability, CellTiter-Glo ATP luminescence, 90 h; AID 651742; cytotoxicity (signal decrease), % at 8.35 µM; 14% of 5,600 active;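 active = mean signal decrease across replicates above about 35% based on untreated-well scatter, with enough replicates individually passing, limit read from the data; inconclusive = no rule stated though some were filed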;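 also: 0% = median of neutral control wells and 100% = median of positive control wells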
NIH3T3 tox 2 – kills mouse NIH/3T3 fibroblasts | shares compounds with T cruzi growth-1 | NIH/3T3 viability, CellTiter-Glo ATP luminescence, 90 h | inhibition, % at 24.9 µM | 56% of 5,600 active;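 active = mean loss of cell viability signal at or above a set limit, and enough replicates individually reaching it; inconclusive = meets only the mean limit or only the replicate share; inactive = meets neither condition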;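 also: 0% = median of neutral control wells and 100% = median of positive control wells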
An asterisk follows results filed as active; ? = inconclusive; . = no result shown. Compounds with a hit are over-represented: about 5.8% of the library has one in this group of screens.

SMILES	IDH1 mut inh	GASC1 inh	Pf Dd2 growth	T cruzi growth-1	T cruzi growth-2	T cruzi growth-3	3T3 cytotox	NIH3T3 tox 2
C[C@H]1CCCCO[C@H](CN(C)C)[C@@H](C)CN([C@@H](C)CO)C(=O)c2cc(NC(=O)Nc3cccc4ccccc34)ccc2O1	-9.0	1.0	-59.1	28.8	.	.	.	.
C[C@H](CO)N1C[C@H](C)[C@H](CN(C)C(=O)c2ccc(N3CCN(C)CC3)cc2)OCc2cn(nn2)CCCC1=O	0.2	1.9	10.8	?	-57.2	-15.0	-15.7	-12.0
C[C@@H]1CN([C@H](C)CO)C(=O)CCCn2nncc2CO[C@H]1CN(C)Cc1ccc(-c2ccccc2)cc1	.	0.9	-21.5	-52.9	.	.	.	.
C/C=C/c1ccc2c(c1)O[C@@H](CN(C)C(=O)Nc1cc(F)ccc1F)[C@@H](C)CN([C@H](C)CO)S2(=O)=O	-3.6	-0.3	-42.0	-12.4	.	.	.	.
COc1ccc(S(=O)(=O)Nc2ccc3c(c2)C(=O)N([C@H](C)CO)C[C@@H](C)[C@@H](CN(C)CC2CCCCC2)OCCCC[C@H](C)O3)cc1	-0.6	-0.4	-72.6	105.9	.	.	.	.
C[C@@H]1CN([C@@H](C)CO)C(=O)c2cccc(NC(=O)c3ccncc3)c2O[C@H]1CN(C)Cc1ccc2c(c1)OCO2	-0.4	2.7	-8.5	102.6*	96.8*	91.7	-2.7	26.8*
CO[C@H]1CN(C)C(=O)c2ccc(NC(=O)C3CC3)cc2OC[C@H](C)N(C)C[C@@H]1C	0.0	0.2	10.2	.	.	.	.	.
COCC#Cc1ccc2c(c1)O[C@H](CN(C)C(=O)COC)[C@@H](C)CN([C@H](C)CO)S2(=O)=O	0.0	4.6	27.1	-7.1	.	.	.	.
COc1cccc(-c2ccc([C@@H]3[C@@H](C#N)N(C(=O)Cc4ccncc4)[C@@H]3CO)cc2)c1	.	-7.2	-46.4	74.9	.	.	.	.
COc1ccc(CN(C)C[C@H]2OCCCC[C@H](C)Oc3ccc(NC(=O)Nc4ccccc4)cc3C(=O)N([C@@H](C)CO)C[C@H]2C)cc1	.	-0.2	-78.0	?	109.1*	43.0	17.5	34.4*
O=C(C[C@H]1C=C[C@H](NS(=O)(=O)c2ccc(F)cc2)[C@H](CO)O1)N1CCC(Cc2ccccc2)CC1	-0.2	1.2	1.0	?	106.9*	-15.1	-18.1	15.7
C[C@@H]1CCCCO[C@@H](CN(C)C(=O)C2CCCCC2)[C@H](C)CN([C@@H](C)CO)C(=O)c2cc(NC(=O)Nc3ccc(C(F)(F)F)cc3)ccc2O1	0.5	-1.0	-5.5	120.6*	97.2*	108.3*	-9.0	9.0
C[C@@H]1CN([C@H](C)CO)C(=O)c2cc(NC(=O)Nc3ccc(C(F)(F)F)cc3)ccc2O[C@@H](C)CCCCO[C@H]1CN(C)C(=O)c1ccccc1	.	-0.2	-17.6	?	103.2*	112.8*	2.8	3.2
COc1cccc(NC(=O)C[C@@H]2CC[C@@H]3[C@@H](COc4ccc(NC(=O)c5ccccc5F)cc4C(=O)N3C)O2)c1	.	-1.5	-41.7	30.7	.	.	.	.
OC[C@@H]1[C@H](c2ccc(C#CC3(O)CCCC3)cc2)[C@@H]2CN(Cc3cncnc3)CCCCN12	.	-1.7	-14.2	?	97.8*	46.2	1.4	-2.4
COc1cccc(C#Cc2ccc3c(c2)O[C@@H](CN(C)C(C)=O)[C@H](C)CN([C@H](C)CO)S3(=O)=O)c1	-8.0	-0.8	-58.3	74.2	.	.	.	.
C[C@@H]1CN([C@H](C)CO)C(=O)c2cc(NC(=O)Nc3ccc(F)cc3)ccc2O[C@@H](C)CCCCO[C@@H]1CN(C)Cc1ccc(Cl)c(Cl)c1	0.4	11.8	-78.8	101.4*	96.4*	105.1*	-29.0	-11.8
COc1ccccc1C(=O)Nc1ccc2c(c1)OC[C@@H](C)NC[C@H](C)[C@H](OC)CN(C)C2=O	-0.4	-0.5	-28.7	19.2	.	.	.	.
C[C@H]1CN([C@@H](C)CO)S(=O)(=O)c2ccc(C#CC3CC3)cc2O[C@@H]1CN(C)Cc1ccccc1	0.1	-2.6	-43.3	111.3*	99.7*	92.5	-12.1	104.5*
C[C@H](CO)N1C[C@H](C)[C@H](CN(C)C(=O)C2CC2)Oc2cc(C#CCN(C)C)ccc2S1(=O)=O	-0.9	1.5	4.1	94.7*	109.2*	92.4	-8.8	20.4
CN1C(=O)c2cc(NC(=O)c3ccc(F)c(F)c3)ccc2OC[C@@H]2O[C@H](CC(=O)N[C@H]3CCN(Cc4ccccc4)C3)CC[C@H]21	.	1.1	.	111.3*	98.7*	57.5	-14.5	-11.5
C[C@H](CO)N1C[C@H](C)[C@@H](CN(C)Cc2ccc(C(=O)O)cc2)Oc2c(NC(=O)Nc3ccccc3)cccc2C1=O	.	1.4	-2.6	.	.	.	.	.
C[C@@H]1CN([C@@H](C)CO)C(=O)c2cc(C#CCN(C)C)cnc2O[C@@H]1CN(C)Cc1ccc(-c2ccccc2)cc1	.	8.2	.	111.7*	110.2*	107.4*	46.7*	104.9*
C[C@H]1CN([C@@H](C)CO)S(=O)(=O)c2ccc(C3=CCCC3)cc2O[C@H]1CN(C)S(=O)(=O)c1ccc(F)cc1	-28.0	-0.3	-46.1	120.9*	105.7*	89.8	15.8	1.2
C[C@@H]1CN([C@H](C)CO)S(=O)(=O)c2ccc(C3=CCCC3)cc2O[C@H]1CN(C)Cc1ccncc1	2.2	-1.1	-64.5	115.0*	98.2*	104.3*	68.1*	76.0*
COC(=O)C[C@H]1CC[C@@H]2[C@H](COc3ccc(NS(=O)(=O)c4cccc(F)c4)cc3C(=O)N2C)O1	.	-0.1	-26.3	105.1*	-6.7	-15.0	-4.5	-16.3

Bioassay records deposited in PubChem BioAssay by Broad Institute.
